ChEMBL document CHEMBL3407478, “Development of a series of aryl pyrimidine kynurenine monooxygenase inhibitors as potential therapeutic agents for the treatment of Huntington's disease” (J Med Chem, 2015)

Assays:
[1] = test system: Plasma; experiment: Dose normalized AUC (0 to infinity) in BCRP knock out FVB/N mouse plasma at 5 mg equivalents/kg, iv by LC-MS/MS analysis; format: ADME, organism-based; settings: in vivo
In short: (§1)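 Male mice given a single 5 mg equiv/kg iv bolus: FVB wild type, Bcrp(−/−), Mdr1a/b(−/−) and Mdr1a/b(−/−)/Bcrp(−/−). Brain and plasma concentration–time profiles were used to derive dose-normalized AUC (0–infinity).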

[2] = target: Kynurenine 3-monooxygenase (Rattus norvegicus, UniProt O88867); experiment: Inhibition of rat KMO assessed as conversion of kynurenine to 3-hydroxykynurenine by LC-MS/MS analysis
Chain of Kynurenine 3-monooxygenase (Rattus norvegicus, UniProt O88867) (O88867 whole entry): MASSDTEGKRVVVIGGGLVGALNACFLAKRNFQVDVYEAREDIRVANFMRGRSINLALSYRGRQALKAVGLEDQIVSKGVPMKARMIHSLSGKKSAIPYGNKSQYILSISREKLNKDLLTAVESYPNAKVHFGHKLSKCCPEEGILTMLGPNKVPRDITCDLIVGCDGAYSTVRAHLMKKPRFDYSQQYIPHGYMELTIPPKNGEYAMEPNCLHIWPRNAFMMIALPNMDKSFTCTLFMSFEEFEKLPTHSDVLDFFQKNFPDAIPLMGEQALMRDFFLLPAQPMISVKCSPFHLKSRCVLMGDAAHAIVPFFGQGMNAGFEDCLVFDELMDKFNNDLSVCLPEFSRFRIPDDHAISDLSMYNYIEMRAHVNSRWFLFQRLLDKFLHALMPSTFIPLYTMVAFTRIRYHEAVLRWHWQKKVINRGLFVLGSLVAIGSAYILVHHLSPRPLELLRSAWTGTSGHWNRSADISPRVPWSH
In short: (§2)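 Mitochondrial fractions from mouse or rat liver tissue used as KMO source. Conversion of kynurenine to 3-hydroxykynurenine quantified by LC-MS/MS; IC50 averaged from triplicate tests.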

[3] = test system: Plasma; experiment: Dose normalized Cmax in Sprague-Dawley rat plasma at 10 mg equivalents/kg, po after 0.25 to 12 hrs; format: ADME, organism-based; settings: in vivo
In short: (§3)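 Male Sprague-Dawley rats given a single oral dose of 10 mg equiv/kg as a 2 mg equiv/mL solution in 10% hydroxypropyl-β-cyclodextrin. Plasma, liver, kidney, cortex, striatum and CSF levels were measured from 0.25 to 12 h. Brain tissue was taken from nonperfused brains. CSF AUCN covers 0–8 h because the elimination phase was undefined.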

[4] = Volume of distribution at steady state in Sprague-Dawley rat plasma at 6.2 mg equivalents/kg, iv; format: ADME, cell-free; settings: read-out: Vdss
In short: (§4)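 Nonfasted male Sprague-Dawley rats (300−370 g). Single iv tail-vein dose of 6.2 mg equiv/kg (1.24 mg equiv/mL in DMSO:PEG400:water 10:40:50) or oral gavage of 12 mg equiv/kg (1.20 mg equiv/mL in 10% hydroxypropyl-β-cyclodextrin). Terminal bleeds under isoflurane (N = 3) at 0.083−24 h; heparin plasma; tissues snap-frozen.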

[5] = test system: Rattus norvegicus; experiment: Inhibition of KMO in Sprague-Dawley rat brain assessed as time duration for elevation in kynurenic acid plasma level at 10 mg/kg, po by […] analysis; format: functional
[6] = test system: Brain; experiment: Dose normalized AUC (0 to infinity) in Sprague-Dawley rat brain at 12 mg equivalents/kg, po; format: ADME, tissue-based; settings: in vivo
[7] = target: Kynurenine 3-monooxygenase (Homo sapiens, UniProt O15229); experiment: Inhibition of human KMO transfected in CHO cells assessed as conversion of kynurenine to 3-hydroxykynurenine by LC-MS/MS analysis; format: cell-based
Chain of Kynurenine 3-monooxygenase (Homo sapiens, UniProt O15229) (O15229 whole entry): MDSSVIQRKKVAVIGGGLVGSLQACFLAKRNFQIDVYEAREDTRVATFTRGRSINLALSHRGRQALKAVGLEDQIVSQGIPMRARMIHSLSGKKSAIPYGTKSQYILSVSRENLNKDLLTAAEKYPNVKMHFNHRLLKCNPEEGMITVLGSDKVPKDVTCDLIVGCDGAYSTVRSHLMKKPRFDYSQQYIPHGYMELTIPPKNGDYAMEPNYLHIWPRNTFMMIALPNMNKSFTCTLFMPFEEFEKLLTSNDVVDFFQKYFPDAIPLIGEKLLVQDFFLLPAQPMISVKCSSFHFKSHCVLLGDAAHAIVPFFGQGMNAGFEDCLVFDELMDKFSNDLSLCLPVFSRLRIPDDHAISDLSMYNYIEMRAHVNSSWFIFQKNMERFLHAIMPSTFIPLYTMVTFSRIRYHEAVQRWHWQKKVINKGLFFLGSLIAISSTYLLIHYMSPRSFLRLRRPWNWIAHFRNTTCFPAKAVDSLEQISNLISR

[8] = Tmax in Sprague-Dawley rat cortex at 10 mg equivalents/kg, po after 0.25 to 12 hrs; format: ADME, organism-based
In short: (§5)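 Fed male Sprague-Dawley rats given a single oral dose of 10 mg equiv/kg as 2 mg equiv/mL in 10% hydroxypropyl-β-cyclodextrin. Plasma, CSF, kidney, liver, and cortex and striatum from nonperfused brains sampled from 0.25 to 12 h.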

[9] = test system: Cerebrospinal fluid; experiment: Dose normalized AUC (0 to infinity) in Sprague-Dawley rat CSF at 10 mg equivalents/kg, po after 0 to 8 hrs; format: ADME, organism-based; settings: in vivo; in short: as §3
[10] = target: Kynurenine 3-monooxygenase (Mus musculus, UniProt Q91WN4); experiment: Inhibition of mouse KMO assessed as conversion of kynurenine to 3-hydroxykynurenine by LC-MS/MS analysis; in short: as §2
Chain of Kynurenine 3-monooxygenase (Mus musculus, UniProt Q91WN4) (Q91WN4 whole entry): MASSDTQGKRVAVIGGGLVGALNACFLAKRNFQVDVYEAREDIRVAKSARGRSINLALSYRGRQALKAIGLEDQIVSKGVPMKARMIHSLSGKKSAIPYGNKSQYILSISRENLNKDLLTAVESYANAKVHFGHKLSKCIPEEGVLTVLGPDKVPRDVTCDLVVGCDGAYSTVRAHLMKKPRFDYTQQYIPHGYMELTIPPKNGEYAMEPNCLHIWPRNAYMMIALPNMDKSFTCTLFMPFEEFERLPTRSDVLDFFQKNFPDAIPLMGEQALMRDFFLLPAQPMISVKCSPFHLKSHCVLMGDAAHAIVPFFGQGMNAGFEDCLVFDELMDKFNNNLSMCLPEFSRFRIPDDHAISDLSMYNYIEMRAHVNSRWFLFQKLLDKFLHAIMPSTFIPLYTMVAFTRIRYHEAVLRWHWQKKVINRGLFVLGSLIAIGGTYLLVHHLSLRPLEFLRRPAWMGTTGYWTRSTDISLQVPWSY

[11] = Half life at steady state in Sprague-Dawley rat plasma at 6.2 mg equivalents/kg, iv; format: ADME, cell-free
[12] = test system: Rattus norvegicus; experiment: Inhibition of KMO in po dosed Sprague-Dawley rat plasma assessed as elevation in kynurenine plasma level by […] analysis; format: functional, organism-based
[13] = test system: Plasma; experiment: Dose normalized Cmax in Sprague-Dawley rat plasma at 12 mg equivalents/kg, po after 1 hr; format: ADME, organism-based; settings: in vivo
[14] = Half life in Sprague-Dawley rat plasma at 10 mg equivalents/kg, po after 0.25 to 12 hrs; format: ADME, organism-based; in short: as §3
[15] = Half life in Sprague-Dawley rat cortex at 10 mg equivalents/kg, po after 0.25 to 12 hrs; format: ADME, organism-based
In short: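 Nonfasted male Sprague-Dawley rats; single oral dose 10 mg equiv/kg as 2 mg equiv/mL solution in 10% hydroxypropyl-β-cyclodextrin. Cortex taken from nonperfused brains, sampled 0.25 to 12 h after dosing. Drug measured by LC-MS/MS; half-life derived from concentration-time profile.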

[16] = test system: Cortex; experiment: Dose normalized AUC (0 to infinity) in Sprague-Dawley rat cortex at 10 mg equivalents/kg, po after 0.25 to 12 hrs; format: ADME, organism-based; settings: in vivo; in short: as §3
[17] = Tmax in Sprague-Dawley rat brain at 12 mg equivalents/kg, po; format: ADME, tissue-based; in short: as §4
[18] = test system: Brain; experiment: Dose normalized AUC (0 to infinity) in MDR1a knock out FVB/N mouse brain at 5 mg equivalents/kg, iv by LC-MS/MS analysis; format: ADME, organism-based; settings: in vivo; in short: as §1
[19] = Half life in Sprague-Dawley rat plasma at 12 mg equivalents/kg, po; format: ADME, cell-free
[20] = test system: Rattus norvegicus; experiment: Inhibition of KMO in Sprague-Dawley rat striatum brain microdialysate assessed as time duration for elevation in kynurenine level at 10 mg/kg, po by […] analysis; format: functional
In short: (§6)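 Freely moving Sprague-Dawley rats given 10 mg/kg po, with a microdialysis probe implanted in the striatum. Dialysate was sampled over 0–240 min for free compound and for KYN, KYNA, AA and 3-HK, quantified by LC-MS/MS. Metabolite changes were compared with t = 0 min by 2-way ANOVA.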

[21] = Fraction unbound in rat plasma; format: ADME, cell-free
[22] = Lipophilicity, log P of the compound at pH 7; format: physicochemical; settings: buffer
[23] = Half life in Sprague-Dawley rat brain at 6.2 mg equivalents/kg, iv; format: ADME, tissue-based
[24] = Half life in Sprague-Dawley rat brain at 12 mg equivalents/kg, po; format: ADME, tissue-based
[25] = Fraction unbound in mouse plasma; format: ADME, cell-free
[26] = test system: Cortex; experiment: Dose normalized Cmax in Sprague-Dawley rat cortex at 10 mg equivalents/kg, po after 0.25 to 12 hrs; format: ADME, organism-based; settings: in vivo; in short: as §3
[27] = test system: Kidney; experiment: Dose normalized Cmax in Sprague-Dawley rat kidney at 10 mg equivalents/kg, po after 0.25 to 12 hrs; format: ADME, organism-based; settings: in vivo; in short: as §3
[28] = test system: Plasma; experiment: Dose normalized AUC (0 to infinity) in MDR1a knock out FVB/N mouse plasma at 5 mg equivalents/kg, iv by LC-MS/MS analysis; format: ADME, organism-based; settings: in vivo; in short: as §1
[29] = test system: Brain; experiment: Dose normalized Cmax in Sprague-Dawley rat brain at 6.2 mg equivalents/kg, iv; format: ADME, tissue-based; settings: in vivo
[30] = test system: Rattus norvegicus; experiment: Inhibition of KMO in Sprague-Dawley rat striatum brain microdialysate assessed as time duration for elevation in 3-hydroxykynurenice acid level by 2-fold at 10 mg/kg, po by […] analysis; format: functional; in short: as §6
[31] = test system: Brain; experiment: Dose normalized AUC (0 to infinity) in BCRP and MDR1a knock out FVB/N mouse brain at 5 mg equivalents/kg, iv by LC-MS/MS analysis; format: ADME, organism-based; settings: in vivo; in short: as §1
[32] = test system: Rattus norvegicus; experiment: Inhibition of KMO in po dosed Sprague-Dawley rat plasma assessed as reduction in quinolinic acid plasma level by LC-MS/MS analysis
[33] = test system: Brain; experiment: Dose normalized AUC (0 to infinity) in Sprague-Dawley rat brain at 6.2 mg equivalents/kg, iv; format: ADME, tissue-based; settings: in vivo
[34] = Tmax in Sprague-Dawley rat kidney at 10 mg equivalents/kg, po after 0.25 to 12 hrs; format: ADME, organism-based; in short: as §5
[35] = test system: Brain; experiment: Dose normalized AUC (0 to infinity) in BCRP knock out FVB/N mouse brain at 5 mg equivalents/kg, iv by LC-MS/MS analysis; format: ADME, organism-based; settings: in vivo; in short: as §1

AUC/dose [1]: 3.6 µM·kg·h/mg
IC50 [2]: 4 nM
Cmax/dose [3]: 2.6 µM·kg/mg
Vd [4]: 0.32 L/kg
AUC/dose [6]: 0.12 µM·kg·h/mg
IC50 [7]: 8 nM
Tmax [8]: 0.5 h
AUC/dose [9]: 0.014 µM·kg·h/mg
IC50 [10]: 5.1 nM
half-life [11]: 1.8 h
Cmax/dose [13]: 1.9 µM·kg/mg
half-life [14]: 1.7 h
half-life [15]: 1.9 h
AUC/dose [16]: 0.056 µM·kg·h/mg
Tmax [17]: 1 h
AUC/dose [18]: 0.073 µM·kg·h/mg
half-life [19]: 2.4 h
fraction unbound [21]: 0.05
logD [22]: 0.9
half-life [23]: 0.7 h
half-life [24]: 1.7 h
fraction unbound [25]: 0.036
Cmax/dose [26]: 0.03 µM·kg/mg
Cmax/dose [27]: 26 µM·kg/mg
AUC/dose [28]: 2.6 µM·kg·h/mg
Cmax/dose [29]: 0.25 µM·kg/mg
AUC/dose [31]: 0.23 µM·kg·h/mg
AUC/dose [33]: 0.23 µM·kg·h/mg
Tmax [34]: 0.5 h
AUC/dose [35]: 0.17 µM·kg·h/mg
Compound: O=C(O)c1cc(-c2ccc(OC3CC3)c(Cl)c2)ncn1
Time [5]: >=4 hr
inhibition [12]: Dose-dependent effect
Time [20]: 40 min
Time [30]: 160 min
inhibition [32]: Dose-dependent effect
